Measurements taken from ChEMBL document CHEMBL5724801, “EUbOPEN Chemogenomics Library - Multiplex” (2024).
Values joined by “and” are separate entries in the source; they are usually repeats but may differ in a detail not shown here. Equal values may be shown once.

System: HEK-293T
Assay: Multiplex assay against HEK293T
Format: toxicity, cell-based
Conditions: human
Method in brief: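 Imaging took place on a CQ1 microscope at 37°C and 5% CO2 once compound had been added to live cells stained at seeding with Hoechst33342, BioTracker Green Microtubule Cytoskeleton Dye, MitoTracker Red and Annexin V Alexa Fluor 680. CellPathfinder machine-learning gating classed cells as Hoechst high-intensity objects or normal cells, classed normal cells as having healthy, pyknosed or fragmented nuclei, and classed pyknosed cells as mitotic or apoptotic. Tubulin, mitochondrial-mass and membrane-permeability phenotypes are per cents of the healthy-nucleus cells.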

[1] = 12 h, 1 µM, compound concentration 1 uM
[2] = 12 h, 10 µM, compound concentration 10 uM
[3] = 24 h, 1 µM, compound concentration 1 uM
[4] = 24 h, 10 µM, compound concentration 10 uM
[5] = 48 h, 1 µM, compound concentration 1 uM
[6] = 48 h, 10 µM, compound concentration 10 uM

With COCCNc1nc2ccc(C#CC3(O)CCCCC3)cc2n1-c1ccnc(N)n1 the “Population Apoptotic (%)” value [1] was 9.87% and 12.26%, the “Population Fragmented Nuclei (%)” value [1] was 1.33% and 5.34% and the “Population Hoechst High Intensity Objects (%)” value [1] was 0%. The “Population Membrane Permeable-Phenotype (%)” value [1] was 1.82% and 0%, the “Population Mitotic Cells (%)” value [1] was 90.13% and 87.74% and the “Population Normal (%)” value [1] was 100%. For the same molecule, the “Population Pyknosed Nuclei (%)” value [1] was 40.32% and 80.92%, the “Total Cell Count” value [1] was 377 and 131 and the “Population Apoptotic (%)” value [2] was 17.15% and 7.53%. The “Population Fragmented Nuclei (%)” value [2] was 0.29% and 2.41%, the “Population Hoechst High Intensity Objects (%)” value [2] was 0% and the “Population Membrane Permeable-Phenotype (%)” value [2] was 0%. The “Population Mitotic Cells (%)” value [2] was 82.85% and 92.47%, the “Population Normal (%)” value [2] was 100% and the “Population Pyknosed Nuclei (%)” value [2] was 68.29% and 87.95%. For the same molecule, the “Population Tubulin-Different-Phenotype (%)” value [2] was 29.09% and 56.25%, the “Total Cell Count” value [2] was 350 and 166 and the “Population Apoptotic (%)” value [3] was 11.24% and 8.33%. For the same molecule, the “Population Fragmented Nuclei (%)” value [3] was 1.68% and 2.99%, the “Population Healthy Nuclei (%)” value [3] was 69.92% and 32.34% and the “Population Hoechst High Intensity Objects (%)” value [3] was 0% and 0.6%. The “Population Membrane Permeable-Phenotype (%)” value [3] was 2.88% and 1.85%, the “Population Mitochondria Different-Phenotype (%)” value [3] was 12.5% and 16.67% and the “Population Mitotic Cells (%)” value [3] was 88.76% and 91.67%. The “Population Normal (%)” value [3] was 100% and 99.4%, the “Population Pyknosed Nuclei (%)” value [3] was 28.4% and 64.67% and the “Population Tubulin-Different-Phenotype (%)” value [3] was 6.49% and 5.56%. The “Population Apoptotic (%)” value [4] was 30% and 31.16%, the “Population Fragmented Nuclei (%)” value [4] was 0.22% and 1.23% and the “Population Hoechst High Intensity Objects (%)” value [4] was 0.22% and 0%. The “Population Membrane Permeable-Phenotype (%)” value [4] was 1% and 0%, the “Population Mitochondria Different-Phenotype (%)” value [4] was 22.89% and 17.39% and the “Population Mitotic Cells (%)” value [4] was 70% and 68.84%. For the same molecule, the “Population Normal (%)” value [4] was 99.78% and 100%, the “Population Pyknosed Nuclei (%)” value [4] was 55.31% and 84.66% and the “Population Tubulin-Different-Phenotype (%)” value [4] was 37.81% and 21.74%. The “Total Cell Count” value [4] was 453 and 163, the “Population Apoptotic (%)” value [5] was 6.04% and 14.1% and the “Population Fragmented Nuclei (%)” value [5] was 1.77% and 1.97%. For the same molecule, the “Population Healthy Nuclei (%)” value [5] was 86.69% and 67.32%, the “Population Hoechst High Intensity Objects (%)” value [5] was 0.06% and 0% and the “Population Membrane Permeable-Phenotype (%)” value [5] was 6.87% and 2.34%. For the same molecule, the “Population Mitochondria Different-Phenotype (%)” value [5] was 9.94% and 24.56%, the “Population Mitotic Cells (%)” value [5] was 93.96% and 85.9% and the “Population Normal (%)” value [5] was 99.94% and 100%. For the same molecule, the “Population Pyknosed Nuclei (%)” value [5] was 11.53% and 30.71%, the “Population Apoptotic (%)” value [6] was 18.78% and 26.09% and the “Population Fragmented Nuclei (%)” value [6] was 0.76% and 2.91%. For the same molecule, the “Population Healthy Nuclei (%)” value [6] was 68.15% and 30.1%, the “Population Hoechst High Intensity Objects (%)” value [6] was 0.25% and 0% and the “Population Membrane Permeable-Phenotype (%)” value [6] was 2.79% and 1.61%. For the same molecule, the “Population Mitochondria Different-Phenotype (%)” value [6] was 59.96% and 58.06%, the “Population Mitotic Cells (%)” value [6] was 81.22% and 73.91% and the “Population Normal (%)” value [6] was 99.75% and 100%. For the same molecule, the “Population Pyknosed Nuclei (%)” value [6] was 31.09% and 66.99%.
